The source of these data is ChEMBL document CHEMBL1132479, “Synthesis, physicochemical characterization, and biological evaluation of 2-(1'-hydroxyalkyl)-3-hydroxypyridin-4-ones: novel iron chelators with enhanced pFe(3+) values” (J Med Chem, 1999).

Data set [1] in a line: Partition coefficient (logD7.4). Format: physicochemical. Particulars: octanol/water, pH 7.4. The procedure, abridged:
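Partitioning between 1-octanol and 50 mM MOPS buffer pH 7.4 (mutually saturated) in an automated continuous-flow filter-probe system. Compound was dissolved in buffer to an absorbance of 0.5–1.5 at ~280 nm. The aqueous phase was separated by a hydrophilic cellulose filter and monitored spectrophotometrically. D7.4 was calculated after each octanol addition.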

Data set [2] is described as follows: Partition coefficient (logP). Format: physicochemical. The note with it: octanol/water.
In data set [3] the test system is Rattus norvegicus. Nature of the data set: (§1) Compound was tested in vivo for Iron mobilization efficacy against hepatocytes in normal fasted rats (loaded with [59Fe]-Ferritin). Type of data set: functional, Hepatocyte. Further details: concentration or dose not given beside the values. The procedure, abridged:
(§2)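 Fasted normal rats (190–230 g) received [59Fe]ferritin by tail vein to label hepatocyte iron. One hour later chelator was given orally at 450 µmol/kg; controls received an equal volume of water. Rats were kept in metabolic cages, with food allowed 1 h after dosing and water unrestricted. At 24 h, liver and GI tract plus feces were gamma-counted. Mean ± SD, n=5.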

For data set [4], the system named is Rattus norvegicus. Nature of the data set: Compound was tested in vivo for Iron mobilization against hepatocytes in normal fasted rats (loaded with [59Fe]-Ferritin). Format: functional, Hepatocyte. A digest of the protocol: as §2
Data set [5] is described as follows: pFe3+ (negative logarithm of the concentration of the free Iron(III) in solution) of the compound. Type of data set: ADME. A digest of the protocol: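 pFe3+ is the negative log of free Fe(III), calculated from the ligand pKa values and Fe(III) stability constants at total ligand 10^-5 M, total iron 10^-6 M, pH 7.4.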
Data set [6] in a line: Ligand pka1 value was investigated by potentiometric titration. Format: physicochemical. Particulars: read-out: pKa1. A digest of the protocol:
(§3)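 Simultaneous potentiometric and UV/vis titration in 0.1 M KCl (25 mL), acidified with 0.2 M HCl and titrated with 0.2 M KOH in 0.01-mL increments. Run at 25 ± 0.5 °C under argon. Electrode zero was set by a blank titration using Gran's plot. pKa values came from non-linear least-squares regression, accurate to ±0.02 pH unit.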

Data set [7] in a line: Ligand pka2 value was investigated by potentiometric titration. Type of data set: physicochemical. The note with it: read-out: pKa2. A digest of the protocol: as §3
Data set [8] can be described thus: Ligand pka2 value was investigated by spectrophotometric titration. Type of data set: physicochemical. Particulars: read-out: pKa2. The procedure, abridged:
as §3

The nature of data set [9]: Affinity constant log K1 value for Fe(III) complex. Type of data set: ADME. A digest of the protocol: (§4)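 Spectrophotometric titration of Fe(III) with ligand at a ligand:iron ratio of about 10:1, with 0.2 M KOH added by programmed autoburette. Full spectra were recorded across pH, e.g. 1.59–10.05 with [Fe(III)] = 1.8×10^-4 M. Cumulative stability constants were optimized by non-linear least-squares regression using the predetermined pKa values, electrode slope and electrode zero.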

The nature of data set [10]: Affinity constant log K2 value for Fe(III) complex. Type of data set: ADME. The procedure, abridged:
as §4

The nature of data set [11]: Affinity constant log K3 value for Fe(III) complex. Type of data set: ADME. The procedure, abridged:
as §4

Data set [12] is described as follows: Affinity constant log beta-3 value for Fe(III) complex. Type of data set: ADME. A digest of the protocol: as §4
Data set [13] relates to Rattus norvegicus. Briefly: Compound was tested in vivo for Iron mobilization against hepatocytes in normal fasted rats ( loaded with [59Fe]-Ferritin). Type of data set: functional, Hepatocyte. A digest of the protocol:
as §2

The subject of data set [14] is Rattus norvegicus. Described as §1. Format: functional, Hepatocyte. A digest of the protocol: as §2
Data set [15] in a line: Ligand pka1 value was investigated by spectrophotometric titration. Format: physicochemical. Particulars: read-out: pKa1. A digest of the protocol: as §3
The subject of data set [16] is Rattus norvegicus. Briefly: Compound was tested in vivo for Iron mobilization efficacy against hepatocytes in normal fasted rats(loaded with [59Fe]-Ferritin). Format: functional, Hepatocyte. The procedure, abridged:
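Normal fasted rats (190–230 g); hepatocyte iron labelled with [59Fe]ferritin given by tail vein. One hour later, chelator 450 µmol/kg was given orally; controls received an equivalent volume of water. Rats were housed in individual metabolic cages with urine and feces collected. Killed 24 h after ferritin; liver and GI tract with contents and feces were gamma counted. Means ± SD, n=5.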

`O=C(OCCCn1ccc(=O)c(O)c1CO)c1ccccc1` showed a logD in data set [1] of 0.749. This molecule came in with a logP in data set [2] of 0.749. In the data set with Rattus norvegicus [3], the Efficacy was found to be 52.1%. Besides, in the data set with Rattus norvegicus [4], the Iron mobilization turned out to be 56%.

In data set [1], `Cn1ccc(=O)c(O)c1CO` showed a logD of -1.32. Also, in [2], the logP is -1.32. Besides, the pFe3 in data set [5] worked out at 20.9. For the same molecule, the values for the pKa in data set [6], in data set [7] and in data set [8] were 2.92, 9.11 and 9.11, respectively. Further, in data set [9], the “Log K1” value came to 14.47. Moreover, in data set [10], the “Log K2” value is 11.27. Moreover, the “Log K3” value in data set [11] was 9.58. In data set [12], the “Log beta3” value is 35.3. For the same molecule, the Efficacy in the data set with Rattus norvegicus [3] is recorded as 4.6%. In the data set with Rattus norvegicus [4], this molecule registered an Iron mobilization of 8.44%.

`CCn1ccc(=O)c(O)c1CO`: in data set [1], the logD is -0.854. In [2], the logP is -0.854. The pFe3 in data set [5] is recorded as 21. In addition, the figures for the pKa in data set [6] and in data set [7] were 2.8 and 9.27, respectively. Further, the “Log K1” value in data set [9] was found to be 14.66. Besides, the “Log K2” value in data set [10] worked out at 11.16. Further, the “Log K3” value in [11] was found to be 9.43. Further, the “Log beta3” value in [12] was found to be 35.3. In addition, the Efficacy in the data set on Rattus norvegicus [3] is 29.4%. The Iron mobilization with Rattus norvegicus [13] was determined as 33.3%.

The molecule `CCn1ccc(=O)c(O)c1C(C)O` (stereo not drawn) gave a logD in data set [1] of -0.575. In data set [2], this molecule displayed a logP of -0.575. Besides, the pFe3 in [5] is given as 21.4. Moreover, the pKa in data set [6] turned out to be 3.03; in data set [7], 8.77. In addition, the “Log K1” value in data set [9] amounted to 15.21. For the same molecule, in [10], the “Log K2” value amounted to 10.97. For the same molecule, the “Log K3” value in data set [11] was found to be 8.9. Moreover, the “Log beta3” value in [12] came to 35.1. The molecule also came in with an Efficacy in the data set with Rattus norvegicus [3] of 50.6%. Also, in the data set on Rattus norvegicus [14], the Iron mobilization was found to be 54.5%.

On to `CC(O)c1c(O)c(=O)ccn1CCCO` (stereo not drawn), for which the logD in data set [1] is -1.12. This molecule registered a logP in data set [2] of -1.12. In [5], this molecule returned a pFe3 of 21.5. Moreover, the pKa worked out at 2.98 in data set [6] and 8.72 in data set [7]. The “Log K1” value in data set [9] stood at 14.93. Besides, in data set [10], the “Log K2” value is reported as 10.87. Also, the “Log K3” value in data set [11] was found to be 8.87. The “Log beta3” value in data set [12] stood at 34.7. This molecule had an Efficacy with Rattus norvegicus [3] of 10.6%. In addition, the Iron mobilization in the data set on Rattus norvegicus [4] is reported as 14.5%.

Turning to `Cc1c(O)c(=O)ccn1CCCOC(=O)c1ccccc1`, the logD in [1] was 1.25. The molecule also displayed a logP in data set [2] of 1.25. The same molecule yielded an Efficacy with Rattus norvegicus [3] of 32.5%.

In turn, `O=c1ccn(CCCO)c(CO)c1O` had a logD in data set [1] of -1.25. Also, the logP in data set [2] was -1.25. In data set [5], this molecule had a pFe3 of 20.7. For the same molecule, the results for the pKa in [6] and in data set [7] were 3.02 and 9.29, respectively. In addition, in data set [9], the “Log K1” value is 15.67. The “Log K2” value in [10] worked out at 10.01. Moreover, the “Log K3” value in [11] worked out at 9.57. Moreover, the “Log beta3” value in [12] was determined as 35.3. Moreover, the Efficacy with Rattus norvegicus [3] was 7.8%. Moreover, in the data set on Rattus norvegicus [4], the Iron mobilization amounted to 11.7%.

In turn, `Cc1cc(=O)c(O)c(C(C)O)n1C` (stereo not drawn) gave a logD in data set [1] of -0.606. Moreover, the logP in data set [2] was -0.606. This molecule also showed a pFe3 in [5] of 21.5. In addition, the pKa in [6] is 3.54; in data set [7], 8.99. Besides, the “Log K1” value in [9] was 15.38. Moreover, the “Log K2” value in data set [10] came to 11.09. The “Log K3” value in data set [11] came to 9.05. The “Log beta3” value in data set [12] is reported as 35.5. The Efficacy with Rattus norvegicus [3] is 44.5%. Further, in the data set on Rattus norvegicus [4], the Iron mobilization is reported as 48.4%.

Consider `CCc1c(O)c(=O)ccn1CCOC(=O)C(C)(C)C`, for which the logD in [1] was 1.16. This molecule gave a logP in data set [2] of 1.16. Besides, the Efficacy in the data set with Rattus norvegicus [3] is 19.1%.

As for `CCn1c(C)cc(=O)c(O)c1CO`, in [1], the logD is -0.652. The logP in data set [2] was -0.652. Further, the pFe3 in data set [5] amounted to 20.4. Moreover, the pKa in data set [6] amounted to 3.29; in [7], 9.45. The “Log K1” value in data set [9] amounted to 14.37. Also, the “Log K2” value in data set [10] amounted to 11.6. Further, the “Log K3” value in data set [11] was 9.64. Moreover, in data set [12], the “Log beta3” value is listed as 35.6. In the data set with Rattus norvegicus [3], this molecule had an Efficacy of 9%. This molecule also returned an Iron mobilization in the data set on Rattus norvegicus [4] of 12.9%.

`CCc1c(O)c(=O)ccn1CCO`: the Efficacy with Rattus norvegicus [3] was 12.9%.

The molecule `CCC(O)c1c(O)c(=O)cc(C)n1C` (stereo not drawn) showed a log distribution coefficient (logD) in data set [1] of -0.134. Also, the logP in data set [2] was -0.134. In addition, in data set [5], the pFe3 amounted to 21. Moreover, the results for the pKa in data set [6], in [15] and in data set [7] were 3.76, 3.78 and 9, respectively. Besides, the “Log K1” value in [9] turned out to be 14.5. Also, in [10], the “Log K2” value is reported as 11.48. The “Log K3” value in data set [11] is listed as 9.05. The “Log beta3” value in data set [12] was found to be 35. For the same molecule, the Efficacy in the data set with Rattus norvegicus [3] was found to be 56.5%. The Iron mobilization in the data set on Rattus norvegicus [4] was determined as 60.4%.

On to `Cc1cc(=O)c(O)c(CO)n1C`, for which the logD in data set [1] is -1.01. Also, the logP in data set [2] is -1.01. In data set [5], this molecule displayed a pFe3 of 20.4. The pKa in data set [6] worked out at 3.32; in data set [7], 9.44. Moreover, the “Log K1” value in data set [9] came out at 14.39. In data set [10], the “Log K2” value is listed as 11.57. In addition, in data set [11], the “Log K3” value is reported as 9.55. The “Log beta3” value in data set [12] is given as 35.5. In the data set with Rattus norvegicus [3], this molecule came in with an Efficacy of 0.6%. Moreover, in the data set on Rattus norvegicus [4], the Iron mobilization is 4.5%.

For the molecule `Cc1c(O)c(=O)ccn1CCCO`, the Efficacy in the data set with Rattus norvegicus [3] amounted to 26%.

In data set [5], `CCc1c(O)c(=O)ccn1CC` gave a pFe3 of 19.7. Besides, the values for the pKa in data set [6] and in data set [7] were 3.81 and 9.93, respectively. Besides, the “Log K1” value in [9] was found to be 15.2. For the same molecule, the “Log K2” value in data set [10] worked out at 11.76. In data set [11], the “Log K3” value is 9.84. Moreover, the “Log beta3” value in data set [12] was 36.8. This molecule gave an Efficacy with Rattus norvegicus [3] of 55.8%.

In the case of `Cc1c(O)c(=O)ccn1C` [DEFERIPRONE], the pFe3 in data set [5] is on record as 19.4. For the same molecule, in data set [7], the pKa was found to be 9.77. Also, the “Log K1” value in data set [9] stood at 14.56. Besides, the “Log K2” value in data set [10] turned out to be 12.19. Moreover, in data set [11], the “Log K3” value came to 9.69. Also, in [12], the “Log beta3” value came out at 36.4. The Efficacy in the data set with Rattus norvegicus [16] stood at 9.5%.

In general, logD refers to the decadic logarithm of the distribution of all forms, ionised or not, between an organic phase and buffer at a given pH. By logP is commonly meant the decadic logarithm of the partition coefficient of the neutral form, usually between octanol and water.
